Assays:
Type in all cases: cell-based
[1] = tested on: rat hypothalamic neurons (native AT1R); assay: Whole cell patch recordings from neurons in rat hypothalamic slices; settings: for effect on Ang II-induced depolarization / effect on Ang-(1-12)-induced depolarization: antagonist/inhibitor 10 μM; for effect on Ang II-induced depolarization: pretreatment of slices by superfusion; for effect on Ang-(1-12)-induced depolarization: prior superfusion of slices
How it was run: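 Coronal hypothalamic slices (250 μm, vibratome) came from Sprague-Dawley rats, 17-20 days old, of either sex, anaesthetised with 4% isoflurane. Slices were superfused with solution gassed with 95% O2/5% CO2 at 20 ± 1°C. Current-clamp whole-cell recordings were made from neurons […] to the 3rd ventricle. Peptide was puffed by nitrogen from a micropipette at 20-30 min intervals. Slices were pretreated with losartan, PD123319 or captopril at 10 μM each.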

[2] = molecular target: T1, AT1R (Homo sapiens, UniProt P30556); assay: Ca2+-based FLIPR assay, CHO/16z25 cells transiently expressing AT1R
T1 sequence (P30556 1-359): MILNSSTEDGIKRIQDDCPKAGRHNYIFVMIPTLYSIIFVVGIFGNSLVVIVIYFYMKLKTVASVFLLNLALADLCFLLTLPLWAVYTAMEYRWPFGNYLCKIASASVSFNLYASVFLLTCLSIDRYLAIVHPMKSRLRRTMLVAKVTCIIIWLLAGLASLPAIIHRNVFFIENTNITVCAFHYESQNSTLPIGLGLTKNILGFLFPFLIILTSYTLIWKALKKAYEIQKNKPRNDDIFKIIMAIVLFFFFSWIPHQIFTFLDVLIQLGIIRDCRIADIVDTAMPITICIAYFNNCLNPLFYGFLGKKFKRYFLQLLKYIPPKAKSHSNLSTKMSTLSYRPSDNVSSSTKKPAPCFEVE

[3] = molecular target: T1, AT1R; settings: 10 μM losartan; 1 μM Ang II or 10 μM Ang-(1-12), 5 min

effect on Ca2+ response stimulated by Ang-(1-12) ([2]; 5 μM Ang-(1-12), losartan 0.1-10 μM, pre-incubated 30 min, dose-dependent)	effect on Ang II-induced Ca2+ mobilization ([2]; COS-7 and CHO cells transfected with AT1R cDNA)	effect on Ang-(1-12)- and Ang II-induced ERK responses [3]	Compound	effect on Ang II-induced depolarization [1]	effect on Ang-(1-12)-induced depolarization [1]	hypothalamic neurons depolarized of those examined ([1]; Ang II 1 mM in micropipette, pressure ejection)	membrane depolarization, mean amplitude ([1]; Ang II 1 mM in micropipette, pressure ejection, mean ± SEM, n=10)
			C[C@H](CS)C(=O)N1CCC[C@H]1C(=O)O [captopril]	not affected	failed to suppress		
			Cc1cc(Cn2cnc3c2C[C@@H](C(=O)O)N(C(=O)C(c2ccccc2)c2ccccc2)C3)ccc1N(C)C [PD-123319]		not affected		
			CC[C@H](C)[C@H](NC(=O)[C@H](Cc1ccc(O)cc1)NC(=O)[C@@H](NC(=O)[C@H](CCCNC(=N)N)NC(=O)[C@@H](N)CC(=O)O)C(C)C)C(=O)N[C@@H](Cc1c[nH]cn1)C(=O)N1CCC[C@H]1C(=O)N[C@@H](Cc1ccccc1)C(=O)O [Ang II, angiotensin II]			10 of the 27	6.9 ± 0.9 mV
effectively suppressed	suppressed	inhibited	CCCCc1nc(Cl)c(CO)n1Cc1ccc(-c2ccccc2-c2nn[nH]n2)cc1 [losartan]	suppressed	antagonized		

From PMC3823637 (Neuropharmacology, 2013)
